From ChEMBL document CHEMBL4373727, “Thienopyrimidinone Derivatives That Inhibit Bacterial tRNA (Guanine37-N1)-Methyltransferase (TrmD) by Restructuring the Active Site with a Tyrosine-Flipping Mechanism” (J Med Chem, 2019) come the findings set out here.

Converted amounts (≈) assume the structure as drawn. The source made the active and inactive calls. Unless noted, no cut-off for these calls is given here. Bounds are passed on as bounds.

The target of data set [1] is T1, tRNA (guanine-N(1)-)-methyltransferase (Pseudomonas aeruginosa (strain ATCC 15692 / DSM 22644 / CIP 104116 / JCM14847 / LMG 12228 / 1C / PRS 101 / PAO1), UniProt Q9HXQ1).
T1 sequence (Q9HXQ1 whole entry): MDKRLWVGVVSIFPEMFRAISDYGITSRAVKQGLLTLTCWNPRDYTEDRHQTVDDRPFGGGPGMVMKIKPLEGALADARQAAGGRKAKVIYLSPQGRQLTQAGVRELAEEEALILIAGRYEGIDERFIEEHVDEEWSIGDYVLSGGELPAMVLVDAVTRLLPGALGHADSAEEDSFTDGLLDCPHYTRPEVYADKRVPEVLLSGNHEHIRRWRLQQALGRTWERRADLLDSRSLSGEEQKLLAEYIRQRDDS
Description: Inhibition of Pseudomonas aeruginosa tRNA (guanine(37)-N1)-methyltransferase (Leu5 to Asp25 residues) expressed in Escherichia coli BL21 (DE3) Rosetta T1R cells assessed as reduction in S-adenosyl-L-homocysteine production preincubated for 15 mins followed by 1.5 uM of tRNALeu(CAG) substrate and SAM addition and measured after 45 mins by MTase-Glo assay. Summed up: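 MTase-Glo luminescence assay. 8 nM TrmD preincubated 15 min at ambient temperature with serially diluted inhibitor (0–500 μM) in 50 mM Tris-HCl pH 8.0, 80 mM NaCl, 1 mM MgCl2, 0.5 mM DTT, 0.01% Triton X-100. Reaction with 2 μM SAM and tRNALeu(CAG), 45 min at 37 °C. Detection 30 min in the dark, SAH read against a standard curve. IC50 by nonlinear regression. Two independent experiments in duplicate.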

Data set [2] deals with T1, tRNA (guanine-N(1)-)-methyltransferase. Description: Inhibition of Pseudomonas aeruginosa tRNA (guanine(37)-N1)-methyltransferase (Leu5 to Asp25 residues) expressed in Escherichia coli BL21 Rosetta (DE3) assessed as reduction in S-adenosyl-L-homocysteine production preincubated for 15 mins followed by 4.5 uM of tRNALeu(CAG) substrate and SAM addition and measured after 45 mins by MTase-Glo assay. The method in brief: (§1)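 tRNA competition: same MTase-Glo assay with 8 nM PaTrmD and 2 μM SAM, 15 min preincubation and 45 min reaction at 37 °C. tRNALeu(CAG) at 1.5, 4.5 or 15 μM. IC50 from dose–response curves, duplicate data points.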

For data set [3] the target is unchanged. Description: Inhibition of Pseudomonas aeruginosa tRNA (guanine(37)-N1)-methyltransferase (Leu5 to Asp25 residues) expressed in Escherichia coli BL21 Rosetta (DE3) assessed as reduction in S-adenosyl-L-homocysteine production preincubated for 15 mins followed by 15 uM of tRNALeu(CAG) substrate and SAM addition and measured after 45 mins by MTase-Glo assay. The method in brief:
as §1

For data set [4], the target named is T2, tRNA (guanine-N(1)-)-methyltransferase (Staphylococcus aureus (strain NCTC 8325 / PS 47), UniProt Q2FZ43).
T2 sequence (Q2FZ43 whole entry): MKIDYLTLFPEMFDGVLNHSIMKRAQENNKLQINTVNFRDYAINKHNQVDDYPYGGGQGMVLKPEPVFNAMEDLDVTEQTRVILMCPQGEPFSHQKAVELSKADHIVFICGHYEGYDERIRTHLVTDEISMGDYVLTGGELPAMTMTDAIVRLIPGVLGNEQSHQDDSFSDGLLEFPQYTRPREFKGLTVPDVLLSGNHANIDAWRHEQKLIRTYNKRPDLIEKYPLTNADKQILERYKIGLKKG
Description: Binding affinity to full length Staphylococcus aureus tRNA (guanine(37)-N1)-methyltransferase expressed in Escherichia coli BL21 (DE3) by surface plasmon resonance assay. Summed up: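 SPR at 25 °C. His-tagged TrmD (50 μg/mL) captured on an anti-His antibody surface (about 2200 RU), with a blank reference cell. Buffer: 50 mM Tris-HCl pH 8, 150 mM NaCl, 1 mM MgCl2, 1 mM DTT, 0.05% Tween-20. Analyte in 2-fold dilutions, injected lowest to highest at 30 μL/min, 30 s contact, 240 s dissociation. KD from steady-state affinity fit.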

For data set [5], the system named is Staphylococcus aureus. The data set can be described thus: Antibacterial activity against methicillin-resistant Staphylococcus aureus ATCC 43300 at 100 uM incubated for 24 hrs. The format is functional, organism-based. The method in brief: (§2)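 Single-concentration growth screen: 100 μM test compound with log-phase bacteria at about 5×10^5 cells/mL. Incubation 24 h at 37 °C. Growth read by OD600 and given as percent of untreated control. MRSA was grown in cation-adjusted Mueller–Hinton broth. M. smegmatis was grown in complete Middlebrook 7H9. Ampicillin and kanamycin served as positive controls.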

Data set [6] deals with Enterococcus faecalis. The data set can be described thus: Antibacterial activity against Enterococcus faecalis ATCC 51299 at 100 uM incubated for 24 hrs. The class given is functional, organism-based. Summed up: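 Single-concentration screen in brain heart infusion broth. Log-phase cells at ~5×10^5 cells/mL were grown with 100 μM compound for 24 h at 37 °C. Growth was read as OD600 and expressed as a percentage of untreated wells. DMSO and blank controls were included.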

A further data set has as its system Streptococcus pneumoniae. Description: Antibacterial activity against Streptococcus pneumoniae ATCC 49619 at 100 uM incubated for 24 hrs. The class given is functional, organism-based. The method in brief: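 Single 100 μM screen in MH medium with 3% defibrinated sheep blood at 37 °C under 5% CO2, ~5×10^5 cells/mL, 24 h.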
In data set [7] the test system is Mycolicibacterium smegmatis. The data set can be described thus: Antibacterial activity against Mycolicibacterium smegmatis MC2 155 at 100 uM incubated for 24 hrs. The format is functional, organism-based. Summed up:
as §2

Data set [8] concerns Mycobacterium tuberculosis. Description: Antibacterial activity against Mycobacterium tuberculosis ATCC 27294 at 100 uM incubated for 7 days. The format is functional, organism-based.
The subject of data set [9] is Staphylococcus aureus. The data set can be described thus: Antibacterial activity against methicillin-resistant Staphylococcus aureus ATCC 43300 incubated for 24 hrs by serial broth microdilution method. The class given is functional. Conditions: ATCC 43300, 24 h. Summed up: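 Growth read by OD600. MRSA in cation-adjusted Mueller–Hinton broth, M. smegmatis in complete 7H9. MIC50 and MIC90 are 50% and 90% growth inhibition versus drug-free controls. Two independent experiments, each in duplicate.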

Data set [10] concerns Enterococcus faecalis. The data set can be described thus: Antibacterial activity against Enterococcus faecalis ATCC 51299 incubated for 24 hrs by serial broth microdilution method. The format is functional, organism-based. Summed up:
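Broth microdilution in brain heart infusion broth, ~5×10^5 cells/mL log-phase inoculum, serial compound dilutions, 24 h at 37 °C, OD600 read-out. MIC50/MIC90 are the concentrations giving 50%/90% growth inhibition relative to drug-free controls. Two independent experiments in duplicate.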

In data set [11] the test system is Mycolicibacterium smegmatis. Description: Bactericidal activity against Mycolicibacterium smegmatis MC2 155 assessed as reduction in CFU at 1 to 4 times MIC90 incubated for 24 hrs. The format is functional. Particulars: MC2 155, 24 h, read-out: MBC99.9.
In another data set the test system is Erythrocyte. The data set can be described thus: Hemolytic activity in human RBC at 100 uM measured after 1 hr. The format is ADME, cell-based. Summed up: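 Fresh human RBCs were PBS-washed and resuspended to OD600 24, then mixed 1:1 by volume with compound serially diluted in PBS. Incubated 1 h at 37 °C without shaking and centrifuged at 1000g for 15 min. Triton X-100 served as positive control. Run in triplicate.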

Regarding `CCCCCCCCNCc1ccc(CNC(=O)c2csc3nc[nH]c(=O)c23)cc1`, the concentration for half-maximal inhibition (IC50) amounted to 24 nM in data set [1], 60 nM in [2] and 260 nM in data set [3]. In addition, in data set [4], binding was put at a Kd of 3100 nM. In addition, the result (with Staphylococcus aureus [5]; with Enterococcus faecalis [6]; in the data set on Streptococcus pneumoniae; in data set [7]; in data set [8]) was Active. The MIC50 in the data set on Staphylococcus aureus [9] is 31 µM (≈ 13.2 µg/mL). In the data set with Staphylococcus aureus [9], this compound registered an MIC90 of 36 µM (≈ 15.4 µg/mL). Moreover, the MIC50 entry in the data set on Enterococcus faecalis [10] was “inactive”. In addition, the MIC90 entry in the data set on Enterococcus faecalis [10] was “inactive”. Further, in [11], the MBC is more than 100 µM. The Activity entry in the data set with Erythrocyte is given as “Non-Toxic”.
As to `CCCCCCCCCCNCc1ccc(CNC(=O)c2csc3nc[nH]c(=O)c23)cc1`, the concentration for half-maximal inhibition (IC50) in data set [1] amounted to 25 nM. For the same compound, the outcome (with Staphylococcus aureus [5]; in the data set on Enterococcus faecalis [6]; in the data set with Streptococcus pneumoniae; in [7]; in [8]) was Active. Further, the MIC50 in the data set with Staphylococcus aureus [9] came out at 6 µM (≈ 2.73 µg/mL). In the data set on Staphylococcus aureus [9], the MIC90 was determined as 8.5 µM (≈ 3.86 µg/mL). The MIC50 result in the data set on Enterococcus faecalis [10] is “inactive”. Besides, the MIC90 entry in the data set on Enterococcus faecalis [10] was “inactive”. The MBC in data set [11] stood at 36 µM (≈ 16.4 µg/mL). Also, the Activity entry in the data set with Erythrocyte was “Non-Toxic”.
As to `NC1CCN(Cc2ccc(CNC(=O)c3csc4nc[nH]c(=O)c34)cc2)CC1`, the results for the IC50 in [1], in data set [2] and in data set [3] were 180 nM, 330 nM and 840 nM, respectively. The dissociation constant Kd in data set [4] was found to be 27500 nM. Besides, the result (with Staphylococcus aureus [5]; in the data set with Enterococcus faecalis [6]; with Streptococcus pneumoniae; in data set [7]; in [8]) was inactive.
